In article PMC9282716 (Cell reports, 2022):
Like-named read-outs stand apart in the source and are kept apart here.

Key:
EP2 receptor [1] = target: T1, EP2 receptor (Homo sapiens, UniProt P43116); test: cell-based; type: cell-based
EP2 receptor [2] = target: T1, EP2 receptor; test: Cell-based TR-FRET cAMP assay in BE
Hs68 cells = test: TR-FRET cAMP assay in normal fibroblast cell line Hs68; type: cell-based, human; details: 10 μM agonist, Hs68 fibroblasts
[3] = test system: EP2-deleted SK-N-AS cells; test: TR-FRET cAMP assay in EP2 knockout SK-N-AS cell lines; type: cell-based, human; details: read-out: PGE2 EC50 for cAMP
Procedure, shortened: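 EP2-knockout SK-N-AS lines were made with lentiCRISPRv2 sgRNAs, selected with puromycin (2 µg/mL) and verified by sequencing. […] After lysis with cAMP-d2 and anti-cAMP cryptate and 1 h at RT, TR-FRET was read (ex 340 nm; em 665/590 nm), n = 4. EC50 came from concentration–response curves.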

T1 sequence (P43116 whole entry): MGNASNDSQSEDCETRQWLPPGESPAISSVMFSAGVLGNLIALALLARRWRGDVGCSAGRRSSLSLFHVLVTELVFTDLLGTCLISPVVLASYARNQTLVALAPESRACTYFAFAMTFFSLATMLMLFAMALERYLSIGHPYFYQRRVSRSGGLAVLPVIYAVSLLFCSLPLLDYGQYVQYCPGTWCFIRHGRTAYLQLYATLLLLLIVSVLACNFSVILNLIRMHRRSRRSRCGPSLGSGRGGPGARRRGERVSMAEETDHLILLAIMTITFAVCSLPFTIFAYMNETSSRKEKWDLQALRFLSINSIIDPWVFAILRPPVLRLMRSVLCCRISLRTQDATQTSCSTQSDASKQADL

CCCC1([C@H](O)C/C=C/[C@H]2[C@H](O)CC(=O)[C@@H]2CCCCCCC(=O)OC)CCC1 [butaprost]
EC50 (EP2 receptor [1]; agonist EC50 for cAMP induction, SK-N-AS cells, n = 4): 170 nM
EC50 (EP2 receptor [2]): 470 nM

O=C1CC[C@H](/C=C/[C@@H](O)Cc2ccccc2)N1CCCCCCc1nn[nH]n1 [CAY10598]
cAMP production (Hs68 cells): more cAMP production than EP2 agonist butaprost and PGE2

CCCCC[C@H](O)/C=C/[C@H]1[C@H](O)CC(=O)[C@@H]1C/C=C\CCCC(=O)O [PGE2, Prostaglandin E2]
EC50 ([3]; Homo sapiens, SK-N-AS): > 10000 nM
EC50 ([3]; EP2 KO2 SK-N-AS cell line): > 10000 nM

CCOc1c2c(c(OCC)c3ccccc13)C(=O)N(c1ccc(CC(=O)NS(=O)(=O)c3ccccc3)cc1)C2 [GW627368X]
IC50, inhibition of PGE2-induced cAMP production (EP2 receptor [1]): no effect
